{"source": "ChEMBL document CHEMBL3217593", "about": "“A Bivalent Ligand Targeting the Putative Mu Opioid Receptor and Chemokine Receptor CCR5 Heterodimers: Binding Affinity versus Functional Activities” (Medchemcomm, 2013)", "key": {"[1]": {"biological_target": "T1, C-C chemokine receptor type 5 (Homo sapiens, UniProt P51681)", "test": "Antagonist activity at CCR5 in Gqi5 transfected human MOLT4 cells assessed as inhibition of RANTES-stimulated Ca2+ influx preincubated for 15 mins followed by […]", "format": "functional, cell-based, MOLT-4", "method_in_brief": "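CCR5-MOLT-4 cells transfected with chimeric […]. Inhibition of RANTES-stimulated Ca2+ flux was measured. IC50 is the mean ± S.E.M. of three independent experiments.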"}, "Mu-type opioid receptor [2]": {"biological_target": "T2, Mu-type opioid receptor (Homo sapiens, UniProt P35372)", "T2 sequence (P35372 whole entry)": "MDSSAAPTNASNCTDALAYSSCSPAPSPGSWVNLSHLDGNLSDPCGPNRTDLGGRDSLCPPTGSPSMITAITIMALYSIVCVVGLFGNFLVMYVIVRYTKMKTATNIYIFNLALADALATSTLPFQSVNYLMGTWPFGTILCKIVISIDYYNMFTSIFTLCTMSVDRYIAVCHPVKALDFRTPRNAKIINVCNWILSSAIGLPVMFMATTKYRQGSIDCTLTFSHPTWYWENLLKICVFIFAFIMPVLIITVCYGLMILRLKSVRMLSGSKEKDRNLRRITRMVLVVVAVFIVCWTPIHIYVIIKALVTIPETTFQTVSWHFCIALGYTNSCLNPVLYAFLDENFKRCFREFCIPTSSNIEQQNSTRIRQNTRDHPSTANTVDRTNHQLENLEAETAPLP", "test": "Displacement of [3H]-naloxone from human mu opioid receptor expressed in CHO cells after 1 hr", "format": "cell-based", "method_in_brief": "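Competitive binding in hMOR-expressing CHO cells with [3H]naloxone as radioligand. Ki is the mean ± S.E.M. of three independent experiments.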"}, "Mu-type opioid receptor [3]": {"biological_target": "T2, Mu-type opioid receptor", "test": "Antagonist activity at human mu opioid receptor expressed in Gqi5 transfected CHO cells assessed as inhibition of DAMGO-stimulated Ca2+ influx preincubated for 15 mins followed by DAMGO challenge", "format": "functional, cell-based", "method_in_brief": "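hMOR-CHO cells transfected with chimeric […]. Inhibition of DAMGO-stimulated Ca2+ flux was measured. IC50 is the mean ± S.E.M. of three independent experiments.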"}, "Mu-type opioid receptor [4]": {"biological_target": "T2, Mu-type opioid receptor", "test": "Agonist activity at human mu opioid receptor expressed in Gqi5 transfected CHO cells after 15 mins", "format": "cell-based", "method_in_brief": "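hMOR-expressing CHO cells transfected with chimeric […] were tested for direct Ca2+ mobilization (agonist mode).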"}, "[5]": {"biological_target": "C-C chemokine receptor type 5 (Macaca mulatta, UniProt P61813)", "test": "Displacement of [125I]-MIP-1alpha from CCR5 in rhesus monkey Chem-1 cell membranes after 120 mins by liquid scintillation counting analysis"}, "[6]": {"test": "Cytotoxicity against human astrocytes assessed as cell viability at 100 nM by AOPI staining-based fluorescence assay", "details": "astrocyte, 0.1 µM", "method_in_brief": "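Astroglial cell viability after exposure at 100 nM, assessed by dual green/red fluorescence labeling with AOPI.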"}, "[7]": {"biological_target": "T1, C-C chemokine receptor type 5", "test": "Agonist activity at CCR5 in Gqi5 transfected human MOLT4 cells after 15 mins", "format": "cell-based", "details": "MOLT-4", "method_in_brief": "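Ca2+ mobilization, agonist mode, in CCR5-MOLT-4 cells transfected with chimeric […]. Intracellular Ca2+ flux was read directly, with no agonist challenge.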"}, "Homo sapiens": {"species_on_record": "Homo sapiens", "test": "Binding affinity to CCR5/MOR in human astrocytes assessed as inhibition of R5 HIV-1 SF162 infection by measuring Tat protein expression at 1.5 uM preincubated for 30 to 60 mins followed by viral infection measured after 18 hrs by luciferase reporter gene assay", "format": "cell-based", "method_in_brief": "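Human astrocytes infected with R5 HIV-1 SF162. Infectivity was read as relative Tat protein expression by luciferase-based assay at 18 h post-infection. Tested at 1.5 μM after an initial dose-response study. Values are from three independent experiments, compared against uninfected and infected controls.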"}, "[8]": {"biological_target": "CCR5/mu opioid receptor complex (Homo sapiens) (UniProt P51681+P35372)", "sequence (P35372 whole entry, looked up)": "as the sequence (P35372 whole entry) above", "sequence (P51681 whole entry, looked up)": "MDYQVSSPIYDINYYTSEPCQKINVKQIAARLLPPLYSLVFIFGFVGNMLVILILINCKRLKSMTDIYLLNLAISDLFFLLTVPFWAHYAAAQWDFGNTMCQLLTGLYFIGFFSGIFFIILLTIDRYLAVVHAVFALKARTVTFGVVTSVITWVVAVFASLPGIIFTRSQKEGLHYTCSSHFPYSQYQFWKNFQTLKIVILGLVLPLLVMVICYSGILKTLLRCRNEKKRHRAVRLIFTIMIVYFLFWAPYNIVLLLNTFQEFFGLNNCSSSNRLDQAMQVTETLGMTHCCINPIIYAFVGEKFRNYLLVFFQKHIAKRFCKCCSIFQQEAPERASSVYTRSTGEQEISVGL", "details": "100 nM"}}, "note": "Active and inactive are the calls of the source. The rule behind the calls is not given here.", "data": [{"smiles": "Cc1nnc(C(C)C)n1C1CC2CCC(C1)N2CC[C@H](NC(=O)C1CCC(F)(F)CC1)c1ccc(NC(=O)OC(C)(C)C)cc1", "note": "(some centres undefined)", "values": [{"measurement": "IC50", "setting": "[1]", "value": 1570, "unit": "nM"}]}, {"smiles": "CNC(=O)COCC(=O)NCCCCCCCNC(=O)COCC(=O)N[C@@H]1CC[C@@]2(O)[C@H]3Cc4ccc(O)c5c4[C@@]2(CCN3CC2CC2)[C@H]1O5", "values": [{"measurement": "Ki", "setting": "Mu-type opioid receptor [2]", "value": 9.2, "unit": "nM"}, {"measurement": "IC50", "setting": "Mu-type opioid receptor [3]", "value": 37.8, "unit": "nM"}, {"measurement": "Activity", "setting": "Mu-type opioid receptor [4]", "value": "inactive"}]}, {"smiles": "CNC(=O)COCC(=O)Nc1ccc([C@H](CCN2C3CCC2CC(n2c(C)nnc2C(C)C)C3)NC(=O)C2CCC(F)(F)CC2)cc1", "note": "(some centres undefined)", "values": [{"measurement": "IC50", "setting": "[1]", "value": 7910, "unit": "nM"}]}, {"smiles": "Cc1nnc(C(C)C)n1C1CC2CCC(C1)N2CC[C@H](NC(=O)C1CCC(F)(F)CC1)c1ccc(N)cc1", "note": "(some centres undefined)", "values": [{"measurement": "Ki", "setting": "[5]", "value": 15.3, "unit": "nM"}, {"measurement": "IC50", "setting": "[1]", "value": 14.2, "unit": "nM"}]}, {"smiles": "Cc1nnc(C(C)C)n1C1CC2CCC(C1)N2CC[C@H](NC(=O)C1CCC(F)(F)CC1)c1ccc(NC(=O)COCC(=O)NCCCCCCCNC(=O)COCC(=O)N[C@@H]2CC[C@@]3(O)[C@H]4Cc5ccc(O)c6c5[C@@]3(CCN4CC3CC3)[C@H]2O6)cc1", "note": "(some centres undefined)", "values": [{"measurement": "Activity", "setting": "[6]", "value": "Non-toxic"}, {"measurement": "Activity", "setting": "[7]", "value": "inactive"}, {"measurement": "Activity", "setting": "Mu-type opioid receptor [4]", "value": "inactive"}]}, {"smiles": "O=C1CC[C@@]2(O)[C@H]3Cc4ccc(O)c5c4[C@@]2(CCN3CC2CC2)[C@H]1O5", "values": [{"measurement": "inhibition", "setting": "Homo sapiens", "value": "inactive"}]}, {"smiles": "CNC(=O)COCC(=O)NCCCCCCCNC(=O)COCC(=O)Nc1ccc([C@H](CCN2C3CCC2CC(n2c(C)nnc2C(C)C)C3)NC(=O)C2CCC(F)(F)CC2)cc1", "note": "(some centres undefined)", "values": [{"measurement": "Ki", "setting": "[5]", "value": 151, "unit": "nM"}, {"measurement": "IC50", "setting": "[1]", "value": 622, "unit": "nM"}]}, {"smiles": "Cc1nnc(C(C)C)n1[C@H]1C[C@H]2CC[C@@H](C1)N2CC[C@H](NC(=O)C1CCC(F)(F)CC1)c1ccccc1", "values": [{"measurement": "inhibition", "setting": "[8]", "value": "Active"}]}]}
